Published values of several laboratories.
Compare with care: the assays were run in different laboratories.
Target: Phosphatidylinositol 5-phosphate 4-kinase type-2 gamma (PIP4K2C, Homo sapiens, UniProt Q8TBX8)
Sequence (Q8TBX8 1-421, as in one of the studies): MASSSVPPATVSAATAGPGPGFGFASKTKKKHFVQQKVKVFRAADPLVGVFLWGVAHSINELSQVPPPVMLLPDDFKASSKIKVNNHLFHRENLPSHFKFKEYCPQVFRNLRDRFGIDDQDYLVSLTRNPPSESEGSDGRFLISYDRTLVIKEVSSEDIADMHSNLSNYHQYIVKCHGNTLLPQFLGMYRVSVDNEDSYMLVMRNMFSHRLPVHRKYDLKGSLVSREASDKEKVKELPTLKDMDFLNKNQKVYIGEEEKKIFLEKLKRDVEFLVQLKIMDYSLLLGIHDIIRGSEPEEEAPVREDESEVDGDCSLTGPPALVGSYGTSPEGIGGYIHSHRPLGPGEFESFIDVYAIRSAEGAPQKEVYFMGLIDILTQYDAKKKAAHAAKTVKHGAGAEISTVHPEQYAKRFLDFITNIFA

Structure (SMILES)	assay	conditions	remaining binding
CN(C)c1nccc(-c2cnn3ncccc23)n1	binding	1 µM	100%
O=C(N1CCS(=O)(=O)CC1)N1C[C@H](c2ccc(OC(F)(F)F)cc2)C[C@H](c2nc(C3CC3)no2)C1	cell-free assay, competition with immobilised ligand	1 µM	96%
CN(C)c1nccc(-c2cnc3ncccn23)n1	binding	1 µM	93%
CCS(=O)(=O)c1cc2cc(C[C@@](O)(CC(C)(C)c3ccc(F)cc3C(N)=O)C(F)(F)F)[nH]c2cn1	cell-free assay, competition with immobilised ligand	1 µM	100%
COc1ccnn2ncc(-c3ccnc(N(C)C)n3)c12	binding	1 µM	80%
O=C(c1ccc(Nc2ncc(Cl)c(-c3ccc(Cl)s3)n2)cc1)N1CCC(N2CCCC2)CC1	binding, competition with immobilised ligand	1 µM	5.9%
CC(=O)N1CCC(c2ccc(C(=O)NC3=NCCN3)cc2C(F)(F)F)CC1	cell-free assay, competition with immobilised ligand	1 µM	94%
c1cncc(-c2cccc(Nc3nccc(NC4CCCCC4)n3)c2)c1	binding, competition with immobilised ligand	10 µM	21%
C[C@H]1CCN(c2nccc(-c3cnn4ncccc34)n2)C1	binding	1 µM	42%
CNC(=O)[C@@H]1CC[C@@H](n2c(-c3ccc4cnccc4c3)nc3ccc(C(=O)NCc4cccc(C(N)=O)c4)cc32)C1	binding, competition with immobilised ligand	1 µM	91%
Cc1nc(NC(=O)N2CCC[C@H]2C(N)=O)sc1-c1ccnc(C(C)(C)C(F)(F)F)c1	binding, competition with immobilised ligand	10 µM	100%
Cc1cc(C)c(-n2ccn3nc(-c4cccnc4)cc23)cc1NC(=O)c1cc(C#N)cc(S(F)(F)(F)(F)F)c1	cell-free assay, competition with immobilised ligand	0.1 µM	89.9%
COc1cnc(Nc2cccc(S(N)(=O)=O)c2)nc1N1CCN(c2ccccc2)CC1	binding, competition with immobilised ligand	1 µM	95%
CC(C)CC(=O)N1CCc2nc(-c3ccc(Br)cc3)nc(N(C)Cc3ccccc3)c2C1	cell-free assay, competition with immobilised ligand	0.1 µM	96%
COc1ncc2cc3ccccc3nc2c1C#N	cell-free assay, competition with immobilised ligand	5 µM	100%
Cc1cnn2ncc(-c3ccnc(N(C)C)n3)c2c1	binding	1 µM	80%
O=C(c1ccc(Nc2ncc(Cl)c(-c3cc4ccccc4s3)n2)cc1)N1CCC(N2CCCC2)CC1	binding, competition with immobilised ligand	1 µM	6.7%
F[C@@H]1CCN(c2nccc(-c3cnn4ncccc34)n2)C1	binding	1 µM	100%
O=C(NCCCN1CCOCC1)c1ccc(Nc2ncc(Cl)c(-c3ccc(Cl)s3)n2)cc1	binding, competition with immobilised ligand	1 µM	15%
c1ccc(N2CCN(Cc3nc4ccccc4[nH]3)CC2)nc1	binding, competition with immobilised ligand	1 µM	86%
N[C@@H]1CCN(c2nccc(-c3cnn4ncccc34)n2)C1	binding	1 µM	64%
O=C(NCC1CCOCC1)c1n[nH]cc1NC(=O)c1c(F)cccc1F	binding, competition with immobilised ligand	1 µM	91%
